≈ marks a conversion by molar mass, not a printed value.
How the values were obtained:
Type in all cases: functional
MRC5 [1] = assay: Cytotoxicity against human MRC5 cells assessed as growth inhibition at 10^-5 M after 72 hrs by MTS assay relative to control; details: MRC5, 72 h, read-out: GI
How it was run: (§1)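 Cells from ATCC; HCT-116 grown in RPMI 1640 and MRC5 in DMEM, each with 10% FCS and 1% glutamine, 37 °C, 5% CO2. Seeded at 2.5 × 10^3 cells/well, cultured 24 h, then exposed to compounds at 1 and 10 μM final for 72 h. MTS read-out, absorbance 490 nm; percent index from treated/control OD490 × 100, three experiments.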

MRC5 [2] = assay: Cytotoxicity against human MRC5 cells assessed as growth inhibition at 10^-6 M after 72 hrs by MTS assay relative to control; details: MRC5, 72 h, read-out: GI; how it was run: as §1
HCT-116 [3] = assay: Cytotoxicity against human HCT116 cells assessed as growth inhibition at 10^-5 M after 72 hrs by MTS assay relative to control; details: HCT-116, 72 h, read-out: GI; how it was run: as §1
HCT-116 [4] = assay: Cytotoxicity against human HCT116 cells assessed as growth inhibition at 10^-6 M after 72 hrs by MTS assay relative to control; details: HCT-116, 72 h, read-out: GI; how it was run: as §1
Bacillus cereus [5] = assay: Antibacterial activity against Bacillus cereus CIP 6624 after 18 hrs by agar dilution method; details: CIP 6624, 18 h
How it was run: (§2)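 Agar-dilution MIC against Gram-positive strains. Compounds in DMSO, geometric dilutions giving final 100−0.75 mg/L in Mueller Hinton agar. Strains grown 18 h at 37 °C in trypticase soy broth, diluted in sterile water, spotted by Steers inoculator (about 1000 UFC/spot). Plates incubated 18 h at 37 °C; DMSO blank; ofloxacin positive control. MIC = lowest concentration with no visible growth.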

Bacillus cereus [6] = assay: Antibacterial activity against Bacillus cereus N190 after 18 hrs by agar dilution method; details: N190, 18 h; how it was run: as §2
Bacillus cereus [7] = assay: Antibacterial activity against Bacillus cereus N258 after 18 hrs by agar dilution method; details: N258, 18 h; how it was run: as §2
Bacillus cereus [8] = assay: Antibacterial activity against Bacillus cereus N349 after 18 hrs by agar dilution method; details: N349, 18 h; how it was run: as §2
Bacillus spizizenii = assay: Antibacterial activity against Bacillus subtilis ATCC 6633 after 18 hrs by agar dilution method; details: ATCC 6633, 18 h; how it was run: as §2
Corynebacterium striatum = assay: Antibacterial activity against Corynebacterium striatum N840 after 18 hrs by agar dilution method; details: N840, 18 h; how it was run: as §2
Enterococcus avium = assay: Antibacterial activity against Enterococcus avium CIP 104053 after 18 hrs by agar dilution method; details: CIP 104053, 18 h; how it was run: as §2
[9] = test system: Enterococcus casseliflavus; assay: Antibacterial activity against Enterococcus casseliflavus N487 after 18 hrs by agar dilution method; details: N487, 18 h; how it was run: as §2
[10] = test system: Enterococcus casseliflavus; assay: Antibacterial activity against Enterococcus casseliflavus CIP 103018 after 18 hrs by agar dilution method; details: CIP 103018, 18 h; how it was run: as §2
Enterococcus durans = assay: Antibacterial activity against Enterococcus durans CIP 104999 after 18 hrs by agar dilution method; details: CIP 104999, 18 h; how it was run: as §2
Enterococcus faecalis [11] = assay: Antibacterial activity against Enterococcus faecalis CIP 103214 after 18 hrs by agar dilution method; details: CIP 103214, 18 h; how it was run: as §2
Enterococcus faecalis [12] = assay: Antibacterial activity against Enterococcus faecalis CIP 104676 after 18 hrs by agar dilution method; details: CIP 104676, 18 h; how it was run: as §2
Enterococcus faecalis [13] = assay: Antibacterial activity against Enterococcus faecalis N491 after 18 hrs by agar dilution method; details: N491, 18 h; how it was run: as §2
Enterococcus faecalis [14] = assay: Antibacterial activity against Enterococcus faecalis N518 after 18 hrs by agar dilution method; details: N518, 18 h; how it was run: as §2
Enterococcus faecalis [15] = assay: Antibacterial activity against Enterococcus faecalis N520 after 18 hrs by agar dilution method; details: N520, 18 h; how it was run: as §2
Enterococcus faecium [16] = assay: Antibacterial activity against Enterococcus faecium CIP 103014 after 18 hrs by agar dilution method; details: CIP 103014, 18 h; how it was run: as §2
Enterococcus faecium [17] = assay: Antibacterial activity against Enterococcus faecium CIP 107387 after 18 hrs by agar dilution method; details: CIP 107387, 18 h; how it was run: as §2
Enterococcus faecium [18] = assay: Antibacterial activity against Enterococcus faecium N490 after 18 hrs by agar dilution method; details: N490, 18 h; how it was run: as §2
Enterococcus faecium [19] = assay: Antibacterial activity against Enterococcus faecium N507 after 18 hrs by agar dilution method; details: N507, 18 h; how it was run: as §2
Enterococcus faecium [20] = assay: Antibacterial activity against Enterococcus faecium N733 after 18 hrs by agar dilution method; details: N733, 18 h; how it was run: as §2
Enterococcus faecium [21] = assay: Antibacterial activity against Enterococcus faecium N823 after 18 hrs by agar dilution method; details: N823, 18 h; how it was run: as §2
Enterococcus gallinarum [22] = assay: Antibacterial activity against Enterococcus gallinarum CIP 105985 after 18 hrs by agar dilution method; details: CIP 105985, 18 h; how it was run: as §2
Enterococcus gallinarum [23] = assay: Antibacterial activity against Enterococcus gallinarum N489 after 18 hrs by agar dilution method; details: N489, 18 h; how it was run: as §2
Enterococcus gallinarum [24] = assay: Antibacterial activity against Enterococcus gallinarum N492 after 18 hrs by agar dilution method; details: N492, 18 h; how it was run: as §2
Enterococcus hirae = assay: Antibacterial activity against Enterococcus hirae CIP 5855 after 18 hrs by agar dilution method; details: CIP 5855, 18 h; how it was run: as §2
Listeria innocua = assay: Antibacterial activity against Listeria innocua E044 after 18 hrs by agar dilution method; details: E044, 18 h; how it was run: as §2
Listeria monocytogenes [25] = assay: Antibacterial activity against Listeria monocytogenes CIP 103575 after 18 hrs by agar dilution method; details: CIP 103575, 18 h; how it was run: as §2
Listeria monocytogenes [26] = assay: Antibacterial activity against Listeria monocytogenes N783 after 18 hrs by agar dilution method; details: N783, 18 h; how it was run: as §2
Listeria monocytogenes [27] = assay: Antibacterial activity against Listeria monocytogenes N836 after 18 hrs by agar dilution method; details: N836, 18 h; how it was run: as §2
Listeria monocytogenes [28] = assay: Antibacterial activity against Listeria monocytogenes N851 after 18 hrs by agar dilution method; details: N851, 18 h; how it was run: as §2
Staphylococcus aureus [29] = assay: Antibacterial activity against Staphylococcus aureus ATCC 25923 after 18 hrs by agar dilution method; details: ATCC 25923, 18 h; how it was run: as §2
Staphylococcus aureus [30] = assay: Antibacterial activity against Staphylococcus aureus ATCC 9144 oxford after 18 hrs by agar dilution method; how it was run: as §2
Staphylococcus aureus [31] = assay: Antibacterial activity against Staphylococcus aureus CIP 483 after 18 hrs by agar dilution method; details: CIP 483, 18 h; how it was run: as §2
Staphylococcus aureus [32] = assay: Antibacterial activity against Staphylococcus aureus CIP 53154 after 18 hrs by agar dilution method; details: CIP 53154, 18 h; how it was run: as §2
Staphylococcus aureus [33] = assay: Antibacterial activity against Staphylococcus aureus CIP 53156 after 18 hrs by agar dilution method; details: CIP 53156, 18 h; how it was run: as §2
Staphylococcus aureus [34] = assay: Antibacterial activity against Staphylococcus aureus CIP 5710 after 18 hrs by agar dilution method; details: CIP 5710, 18 h; how it was run: as §2
Staphylococcus aureus [35] = assay: Antibacterial activity against Staphylococcus aureus CIP 7625 after 18 hrs by agar dilution method; details: CIP 7625, 18 h; how it was run: as §2
Staphylococcus aureus [36] = assay: Antibacterial activity against Staphylococcus aureus CRBIP 2121 after 18 hrs by agar dilution method; details: CRBIP 2121, 18 h; how it was run: as §2
[37] = test system: Staphylococcus epidermidis; assay: Antibacterial activity against Staphylococcus epidermidis CIP 53124 after 18 hrs by agar dilution method; details: CIP 53124, 18 h; how it was run: as §2
[38] = test system: Staphylococcus haemolyticus; assay: Antibacterial activity against Staphylococcus haemolyticus CIP 8156 after 18 hrs by agar dilution method; details: CIP 8156, 18 h; how it was run: as §2
[39] = test system: Staphylococcus intermedius; assay: Antibacterial activity against Staphylococcus intermedius N987 after 18 hrs by agar dilution method; details: N987, 18 h; how it was run: as §2
[40] = test system: Staphylococcus lugdunensis; assay: Antibacterial activity against Staphylococcus lugdunensis ATCC 43809 after 18 hrs by agar dilution method; details: ATCC 43809, 18 h; how it was run: as §2
[41] = test system: Staphylococcus saprophyticus; assay: Antibacterial activity against Staphylococcus saprophyticus CIP 76125 after 18 hrs by agar dilution method; details: CIP 76125, 18 h; how it was run: as §2
[42] = test system: Staphylococcus saprophyticus; assay: Antibacterial activity against Staphylococcus saprophyticus E260 after 18 hrs by agar dilution method; details: E260, 18 h; how it was run: as §2
Mammaliicoccus sciuri = assay: Antibacterial activity against Staphylococcus sciuri N993 after 18 hrs by agar dilution method; details: N993, 18 h; how it was run: as §2
Streptococcus agalactiae = assay: Antibacterial activity against Streptococcus agalactiae CIP 103227 after 18 hrs by agar dilution method; details: ATCC 13813, 18 h; how it was run: as §2

## C=C1C[C@@H](O)[C@H]2C(C)(C)CCC[C@]2(C)[C@H]1C[C@H](O)C1=CC(=O)OC1O (stereo partly drawn)
MRC5 [1]
  inhibition of growth at 10 µM: 0%
MRC5 [2]
  inhibition of growth at 1 µM: 0%
HCT-116 [3]
  inhibition of growth at 10 µM: 66%
HCT-116 [4]
  inhibition of growth at 1 µM: 0%

## C=C1CC[C@H]2C(C)(C)CCC[C@]2(C)[C@H]1C[C@H](O)C1=CC(=O)OC1O (stereo partly drawn)
Bacillus cereus [5]
  MIC: 24 µM (≈ 8.03 µg/mL)
Bacillus cereus [6]
  MIC: 24 µM (≈ 8.03 µg/mL)
Bacillus cereus [7]
  MIC: 24 µM (≈ 8.03 µg/mL)
Bacillus cereus [8]
  MIC: 24 µM (≈ 8.03 µg/mL)
Bacillus spizizenii
  MIC: 12 µM (≈ 4.01 µg/mL)
Corynebacterium striatum
  MIC: 96 µM (≈ 32.1 µg/mL)
Enterococcus avium
  MIC: 96 µM (≈ 32.1 µg/mL)
[9]
  MIC: > 96 µM
[10]
  MIC: > 96 µM
Enterococcus durans
  MIC: 48 µM (≈ 16.1 µg/mL)
Enterococcus faecalis [11]
  MIC: > 96 µM
Enterococcus faecalis [12]
  MIC: 96 µM (≈ 32.1 µg/mL)
Enterococcus faecalis [13]
  MIC: 96 µM (≈ 32.1 µg/mL)
Enterococcus faecalis [14]
  MIC: > 96 µM
Enterococcus faecalis [15]
  MIC: 96 µM (≈ 32.1 µg/mL)
Enterococcus faecium [16]
  MIC: > 96 µM
Enterococcus faecium [17]
  MIC: > 96 µM
Enterococcus faecium [18]
  MIC: > 96 µM
Enterococcus faecium [19]
  MIC: > 96 µM
Enterococcus faecium [20]
  MIC: > 96 µM
Enterococcus faecium [21]
  MIC: > 96 µM
Enterococcus gallinarum [22]
  MIC: > 96 µM
Enterococcus gallinarum [23]
  MIC: 96 µM (≈ 32.1 µg/mL)
Enterococcus gallinarum [24]
  MIC: 96 µM (≈ 32.1 µg/mL)
Enterococcus hirae
  MIC: > 96 µM
Listeria innocua
  MIC: > 96 µM
Listeria monocytogenes [25]
  MIC: 96 µM (≈ 32.1 µg/mL)
Listeria monocytogenes [26]
  MIC: 96 µM (≈ 32.1 µg/mL)
Listeria monocytogenes [27]
  MIC: 96 µM (≈ 32.1 µg/mL)
Listeria monocytogenes [28]
  MIC: 96 µM (≈ 32.1 µg/mL)
Staphylococcus aureus [29]
  MIC: 48 µM (≈ 16.1 µg/mL)
Staphylococcus aureus [30]
  MIC: 48 µM (≈ 16.1 µg/mL)
Staphylococcus aureus [31]
  MIC: 48 µM (≈ 16.1 µg/mL)
Staphylococcus aureus [32]
  MIC: 48 µM (≈ 16.1 µg/mL)
Staphylococcus aureus [33]
  MIC: 48 µM (≈ 16.1 µg/mL)
Staphylococcus aureus [34]
  MIC: 48 µM (≈ 16.1 µg/mL)
Staphylococcus aureus [35]
  MIC: 48 µM (≈ 16.1 µg/mL)
Staphylococcus aureus [36]
  MIC: 48 µM (≈ 16.1 µg/mL)
[37]
  MIC: 48 µM (≈ 16.1 µg/mL)
[38]
  MIC: 24 µM (≈ 8.03 µg/mL)
[39]
  MIC: 24 µM (≈ 8.03 µg/mL)
[40]
  MIC: 48 µM (≈ 16.1 µg/mL)
[41]
  MIC: 48 µM (≈ 16.1 µg/mL)
[42]
  MIC: 48 µM (≈ 16.1 µg/mL)
Mammaliicoccus sciuri
  MIC: 96 µM (≈ 32.1 µg/mL)
Streptococcus agalactiae
  MIC: 24 µM (≈ 8.03 µg/mL)
MRC5 [1]
  inhibition of growth at 10 µM: 67%
MRC5 [2]
  inhibition of growth at 1 µM: 19%
HCT-116 [3]
  inhibition of growth at 10 µM: 90%
HCT-116 [4]
  inhibition of growth at 1 µM: 1%

## C=C1C[C@@H](O)[C@H]2C(C)(C)CCC[C@]2(C)[C@H]1CCC1=CC(=O)OC1O (stereo partly drawn)
MRC5 [1]
  inhibition of growth at 10 µM: 28%
MRC5 [2]
  inhibition of growth at 1 µM: 5%
HCT-116 [3]
  inhibition of growth at 10 µM: 38%
HCT-116 [4]
  inhibition of growth at 1 µM: 0%

Reference: ChEMBL document CHEMBL3585281, “Antibacterial Labdane Diterpenoids from Vitex vestita” (2015)
